Measurements collected from several papers.
Protocols differ between the studies behind these lines.
Target: Serine/threonine-protein kinase haspin (HASPIN, Homo sapiens, UniProt Q8TF76)
One construct used (Q8TF76 1-798): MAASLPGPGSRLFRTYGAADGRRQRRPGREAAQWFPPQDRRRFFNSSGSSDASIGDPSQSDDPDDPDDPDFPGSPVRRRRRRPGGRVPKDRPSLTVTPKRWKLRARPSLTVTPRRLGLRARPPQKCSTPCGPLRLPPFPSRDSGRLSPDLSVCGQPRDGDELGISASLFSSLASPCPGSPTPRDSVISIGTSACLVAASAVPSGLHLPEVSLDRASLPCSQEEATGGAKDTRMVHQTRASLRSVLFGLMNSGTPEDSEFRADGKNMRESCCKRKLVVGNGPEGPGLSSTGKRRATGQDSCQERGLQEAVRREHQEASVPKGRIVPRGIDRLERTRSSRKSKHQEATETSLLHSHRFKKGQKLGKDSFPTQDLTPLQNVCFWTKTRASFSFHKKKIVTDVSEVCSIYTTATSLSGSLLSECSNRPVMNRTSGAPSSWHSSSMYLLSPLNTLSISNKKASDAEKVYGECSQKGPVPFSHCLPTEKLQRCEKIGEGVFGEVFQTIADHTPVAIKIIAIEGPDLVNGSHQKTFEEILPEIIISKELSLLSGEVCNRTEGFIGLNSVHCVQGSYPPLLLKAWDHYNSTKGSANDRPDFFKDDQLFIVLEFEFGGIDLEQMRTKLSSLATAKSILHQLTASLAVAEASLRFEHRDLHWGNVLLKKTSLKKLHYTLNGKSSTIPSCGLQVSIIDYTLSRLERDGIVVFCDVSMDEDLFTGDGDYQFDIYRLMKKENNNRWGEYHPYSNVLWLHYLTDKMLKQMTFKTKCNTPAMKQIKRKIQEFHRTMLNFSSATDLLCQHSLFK

Structure (SMILES) | test | conditions | remaining binding
COc1cnc(Nc2cccc(S(N)(=O)=O)c2)nc1N1CCN(c2ccccc2)CC1 | binding, competition with immobilised ligand | 1 µM | 82%
C[C@@H]1CCN(c2nccc(-c3cnn4ncccc34)n2)C1 | binding | 1 µM | 2%
CSc1cccnc1N1CCN(Cc2nc3ccccc3[nH]2)CC1 | cell-free assay, competition with immobilised ligand | 1 µM | 100%
N[C@@H]1CCN(c2nccc(-c3cnn4ncccc34)n2)C1 | binding | 1 µM | 2.5%
CCC(=O)N[C@@H]1CC[C@H](C(=O)N(C)c2ccc(-c3nc4ccccc4o3)cc2)C1 | cell-free assay, competition with immobilised ligand | 1 µM | 100%
C=CC(=O)N1CCC(C(=O)NCC(=O)N2CCN(c3nc(-c4cnc(N)nc4C(F)F)nc(N4CCOCC4)n3)CC2)CC1 | binding, competition with immobilised ligand | 1 µM | 75%
F[C@@H]1CCN(c2nccc(-c3cnn4ncccc34)n2)C1 | binding | 1 µM | 15%
O=C(NCCCN1CCOCC1)c1ccc(Nc2ncc(Cl)c(-c3ccc(Cl)s3)n2)cc1 | binding, competition with immobilised ligand | 1 µM | 51%
CN(C)c1ncc(F)c(-c2cnn3ncccc23)n1 | binding | 1 µM | 37%
CCN1CCN(Cc2ccc(C(=O)Nc3ccc(C)c(Oc4ccc5c(c4)CC(=O)N5)c3)cc2C(F)(F)F)CC1 | binding, competition with immobilised ligand | 1 µM | 100%
COc1cnc(Nc2cccc(S(N)(=O)=O)c2)nc1N1CCN(c2ccccc2)C(=O)C1 | binding, competition with immobilised ligand | 1 µM | 89%
Cc1cc(NC(=O)c2cccc(S(F)(F)(F)(F)F)c2)cc(-n2ccn3nc(-c4cccnc4)cc23)c1 | cell-free assay, competition with immobilised ligand | 1 µM | 70.9%
CN(C)c1nccc(-c2cnc3ncccn23)n1 | binding | 1 µM | 2.8%
O=C(c1ccc(Nc2nccc(-c3cc4ccccc4s3)n2)cc1)N1CCC(N2CCCC2)CC1 | binding, competition with immobilised ligand | 1 µM | 64%
C[C@H](NC(=O)c1cnc2n1[C@](C)(Cc1ccc(C#N)cc1)C(=O)N2c1cc(Cl)c(F)c(Cl)c1)C(=O)NC1(c2ccccn2)CC1 | cell-free assay, competition with immobilised ligand | 1 µM | 100%
O=C(NCC1CCOCC1)c1n[nH]cc1NC(=O)c1c(F)cccc1F | binding, competition with immobilised ligand | 1 µM | 88%
O=C1NC(c2ccccn2)Sc2ccccc21 (stereo not shown) | cell-free assay, competition with immobilised ligand | 1 µM | 100%
CN(C)c1nccc(-c2cnn3ncccc23)n1 | binding | 1 µM | 1.5%
CC(=O)N1CCC(c2ccc(C(=O)NC3=NCCN3)cc2C(F)(F)F)CC1 | cell-free assay, competition with immobilised ligand | 1 µM | 78%
O=C(c1ccc(Nc2ncc(Cl)c(-c3ccc(Cl)s3)n2)cc1)N1CCC(N2CCCC2)CC1 | binding, competition with immobilised ligand | 1 µM | 39%
C[C@H](c1ccnc(Nc2nc3ccc(-c4cc(N(C)C)ncn4)cc3[nH]2)c1)N1CCN(C(=O)CC(F)(F)F)CC1 | cell-free assay, competition with immobilised ligand | 0.1 µM | 100%
Nc1ncc2c(n1)-c1c([nH]c3ccc(C#CC4CC4)cc13)CCCC2 | binding, competition with immobilised ligand | 1 µM | 100%
